Test results from ChEMBL document CHEMBL1126878, “4,5-Dihydro-1-phenyl-1H-2,4-benzodiazepines: novel antiarrhythmic agents” (J Med Chem, 1993).

Tests used:
[1] = tested on: Cavia porcellus; assay: In vivo index of cardiac contractility using paced guinea pig model; type: functional
Method in brief: (§1)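 Guinea pig paced in vivo model. Hemodynamics recorded in normal sinus rhythm; ERP measured during brief pacing at baseline and 10 min after dosing. Bolus of 1 mL/kg via left ventricular catheter for doses <10 mg/kg; higher doses infused over 1 min. Cumulative dosing every 15 min up to the maximally tolerated dose (dP/dt reduced >50%). ED20 (ERP +20 ms) and dP/dt20 (20% drop in LV pressure-rise rate) derived by linear regression of individual dose-response curves.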

[2] = tested on: Cavia porcellus; assay: Effective dose in vivo for cardiac refractoriness (ERP) using paced guinea pig model; type: functional; method in brief: as §1
[3] = target: Sodium channel protein type 5 subunit alpha (cardiac sodium channel) (Rattus norvegicus, UniProt P15389); assay: in vitro; conditions: sodium channel from cardiac myocytes, probe [3H]batrachotoxin ([3H]BTX)
Chain of Sodium channel protein type 5 subunit alpha (cardiac sodium channel) (P15389 whole entry): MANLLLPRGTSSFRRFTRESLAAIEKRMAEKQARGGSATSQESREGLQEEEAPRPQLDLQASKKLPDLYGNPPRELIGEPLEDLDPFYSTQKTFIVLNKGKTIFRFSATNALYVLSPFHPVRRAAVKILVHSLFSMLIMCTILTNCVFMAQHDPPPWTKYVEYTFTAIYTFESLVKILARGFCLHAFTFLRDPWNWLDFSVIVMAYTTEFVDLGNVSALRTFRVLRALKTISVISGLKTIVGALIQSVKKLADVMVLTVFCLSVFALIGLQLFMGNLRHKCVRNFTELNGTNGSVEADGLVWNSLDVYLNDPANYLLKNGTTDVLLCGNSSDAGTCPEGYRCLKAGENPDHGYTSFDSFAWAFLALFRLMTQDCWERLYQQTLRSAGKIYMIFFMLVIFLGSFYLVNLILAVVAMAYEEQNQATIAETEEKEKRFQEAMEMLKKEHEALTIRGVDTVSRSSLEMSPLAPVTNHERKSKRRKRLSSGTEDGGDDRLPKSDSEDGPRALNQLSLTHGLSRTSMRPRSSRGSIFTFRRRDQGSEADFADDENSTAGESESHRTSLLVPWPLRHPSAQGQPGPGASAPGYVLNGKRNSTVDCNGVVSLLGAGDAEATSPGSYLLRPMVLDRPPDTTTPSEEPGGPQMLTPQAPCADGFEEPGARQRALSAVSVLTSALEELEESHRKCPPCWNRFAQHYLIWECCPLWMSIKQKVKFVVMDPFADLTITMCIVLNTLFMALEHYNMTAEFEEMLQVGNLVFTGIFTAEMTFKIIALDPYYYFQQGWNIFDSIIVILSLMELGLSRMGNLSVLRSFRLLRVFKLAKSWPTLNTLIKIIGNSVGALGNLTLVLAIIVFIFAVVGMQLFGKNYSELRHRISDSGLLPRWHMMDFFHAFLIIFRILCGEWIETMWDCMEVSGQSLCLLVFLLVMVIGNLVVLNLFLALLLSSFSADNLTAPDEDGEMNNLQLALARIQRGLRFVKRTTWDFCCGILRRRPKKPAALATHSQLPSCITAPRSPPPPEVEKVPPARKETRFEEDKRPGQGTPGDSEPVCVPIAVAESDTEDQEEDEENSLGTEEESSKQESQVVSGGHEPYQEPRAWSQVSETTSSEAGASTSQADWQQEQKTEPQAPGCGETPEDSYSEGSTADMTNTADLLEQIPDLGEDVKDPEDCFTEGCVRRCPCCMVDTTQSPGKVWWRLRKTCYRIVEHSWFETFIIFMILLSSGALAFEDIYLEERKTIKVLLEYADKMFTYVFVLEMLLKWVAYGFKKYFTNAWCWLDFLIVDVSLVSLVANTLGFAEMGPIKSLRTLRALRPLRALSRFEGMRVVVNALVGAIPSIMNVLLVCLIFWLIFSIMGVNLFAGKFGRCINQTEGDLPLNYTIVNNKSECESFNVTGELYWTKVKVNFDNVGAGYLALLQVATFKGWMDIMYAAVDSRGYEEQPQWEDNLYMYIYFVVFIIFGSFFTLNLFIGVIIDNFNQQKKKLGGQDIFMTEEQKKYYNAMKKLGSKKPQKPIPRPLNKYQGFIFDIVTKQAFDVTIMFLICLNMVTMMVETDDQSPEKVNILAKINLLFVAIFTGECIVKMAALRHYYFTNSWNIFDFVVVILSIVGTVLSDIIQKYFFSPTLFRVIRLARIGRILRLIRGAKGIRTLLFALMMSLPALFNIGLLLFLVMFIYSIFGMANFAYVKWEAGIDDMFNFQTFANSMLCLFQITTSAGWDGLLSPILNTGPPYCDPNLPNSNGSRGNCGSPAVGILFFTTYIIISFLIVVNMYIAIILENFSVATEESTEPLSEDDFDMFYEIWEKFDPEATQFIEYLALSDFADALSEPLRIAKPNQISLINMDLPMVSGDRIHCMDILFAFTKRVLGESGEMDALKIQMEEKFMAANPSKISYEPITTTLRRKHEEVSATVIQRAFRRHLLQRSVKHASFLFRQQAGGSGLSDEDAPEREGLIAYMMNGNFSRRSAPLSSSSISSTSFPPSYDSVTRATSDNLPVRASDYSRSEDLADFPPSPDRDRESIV

Structure (SMILES)	dP/dt20 [1] [mg/kg]	ED20 [2] [mg/kg]	inhibition at 10 µM [3] [%]
COc1ccc(C(=O)Nc2ccccc2CCC2CCCCN2C)cc1 (stereo unspecified) [ENCAINIDE]	0.003	0.7	55
CN1Cc2ccccc2C(c2ccc(Cl)cc2)N=C1CCc1ccccc1 (stereo unspecified)	0.2	0.2	96
CCC1=NC(COC)(c2ccccc2)c2ccccc2CN1C (stereo unspecified)	0.1	2.5	45
COc1ccc(C2N=C(CCc3ccccc3)N(C)Cc3ccccc32)cc1.Cl (stereo unspecified)	0.1	0.1	95
CCC1=NC(c2ccccc2)c2ccc3ccccc3c2CN1C (stereo unspecified)	0.06	0.3	98
CCC1=NC(c2ccccc2)c2ccccc2CN1Cc1ccccc1.Cl (stereo unspecified)	0.2	1	98
CCCC1=NC(c2ccccc2)c2ccccc2CN1C.Cl (stereo unspecified)	0.8	0.4	72
CCN(CC)CC(=O)Nc1c(C)cccc1C [LIDOCAINE]	4.3	8	10
CN1Cc2ccccc2C(C)(c2ccccc2)N=C1CCl (stereo unspecified)	0.002	0.4	82
CN1CCN(CC2=NC(c3ccccc3)c3ccccc3CN2C)CC1.O=C(O)/C=C/C(=O)O (stereo unspecified)	0.1	0.4	38
CN1C=NC(c2ccccc2)c2ccccc2C1 (stereo unspecified)	0.9	1.4	68
CCN(CC)CC1=NC(C)(c2ccccc2)c2ccccc2CN1C.Cl (stereo unspecified)	0.01	> 20	90
CCCCCCCCC1=NC(c2ccccc2)c2ccccc2CN1C.Cl (stereo unspecified)	0.1	0.2	81
CN1Cc2ccccc2C(c2ccccc2)N=C1CCCc1ccccc1.Cl (stereo unspecified)	0.12	0.2	100
CCC1=NCc2ccccc2C(c2ccccc2)N1Cc1ccccc1.Cl (stereo unspecified)	0.3	> 3	97
CC(C)C1=NC(C)(c2ccccc2)c2ccccc2CN1C (stereo unspecified)	0.7	0.8	50
CCN(CC)CCNC1=NC(c2ccccc2)c2ccccc2CN1C.O=C(O)/C=C/C(=O)O (stereo unspecified)	0.9	0.7	98
CN1Cc2ccccc2C(c2ccccc2)N=C1N.Cl (stereo unspecified)	1	1.7	91
CN1Cc2ccccc2C(Cc2ccccc2)N=C1CCc1ccccc1.O=C(O)/C=C/C(=O)O (stereo unspecified)	0.04	0.2	97
CN1Cc2ccccc2C(C)(c2ccccc2)N=C1CCc1ccccc1 (stereo unspecified)	0.9	0.34	97
CCCCC1=NC(c2ccccc2)c2ccccc2CN1C.Cl (stereo unspecified)	0.1	0.1	83
CN1Cc2ccccc2C(c2ccccc2)N=C1Cc1ccccc1.Cl (stereo unspecified)	0.15	0.3	95
CCC1=NC(C(C)=O)(c2ccccc2)c2ccccc2CN1C.O=C(O)/C=C/C(=O)O (stereo unspecified)	0.45	0.9	28
CN(C)CC1=NC(c2ccccc2)c2ccccc2CN1C.O=C(O)/C=C/C(=O)O (stereo unspecified)	–	0.6	44

Structure (SMILES)	dP/dt20 [1] [mg/kg]	ED20 [2] [mg/kg]	inhibition at 10 µM [3] [%]
CN1Cc2ccccc2C(c2ccccc2)N=C1COc1ccc(Cl)cc1 (stereo unspecified)	0.17	0.2	100
COc1ccc(OCC2=NC(c3ccccc3)c3ccccc3CN2C)cc1.Cl (stereo unspecified)	0.48	0.1	98
CCC1=NC(c2cccc3ccccc23)c2ccccc2CN1C (stereo unspecified)	0.2	0.6	94
CCC1=NC(c2ccccc2)c2ccccc2CN1.Cl (stereo unspecified)	0.2	1.1	84
CCOC(=O)CC1=NC(C)(c2ccccc2)c2ccccc2CN1C (stereo unspecified)	0.007	0.3	79
CCC1=NC(Cc2ccccc2)c2ccccc2CN1C (stereo unspecified)	0.2	0.2	84
CN1Cc2ccccc2C(c2ccccc2)N=C1CCC1CCCCC1.Cl (stereo unspecified)	0.66	0.1	98
CN1Cc2ccccc2C(c2ccccc2)N=C1CN1CCOCC1.O=C(O)/C=C/C(=O)O (stereo unspecified)	0.11	0.25	57
CCN(CC)CCNC(=O)c1ccc(NS(C)(=O)=O)cc1 [SEMATILIDE]	18.7	1.9	0
CN1Cc2ccccc2C(c2ccccc2)N=C1c1ccccc1 (stereo unspecified)	1.1	0.3	85
CCC1=NC(CC)(c2ccccc2)c2ccccc2CN1C (stereo unspecified)	0.1	0.2	78
CN1Cc2ccccc2C(c2ccccc2)N=C1N1CCOCC1.Cl (stereo unspecified)	0.4	0.6	49
CCC1=NC(c2ccccc2)c2ccccc2C(c2ccccc2)N1C (stereo unspecified)	0.01	> 20	97
CN1Cc2ccccc2C(c2ccccc2)N=C1CN1CCCCC1.O=C(O)/C=C/C(=O)O (stereo unspecified)	0.002	0.4	94
CN1Cc2ccccc2C(c2ccccc2)N=C1COc1ccccc1.Cl (stereo unspecified)	–	0.3	98
CC(C)NCC(O)c1ccc(NS(C)(=O)=O)cc1 (stereo unspecified) [SOTALOL]	1.9	1.3	0
COc1ccc(CCC2=NC(c3ccccc3)c3ccccc3CN2C)cc1.Cl (stereo unspecified)	0.66	0.1	91
CN1Cc2ccccc2C(c2ccccc2)N=C1N1CCCC1 (stereo unspecified)	–	0.2	100
CCCCCC1=NC(c2ccccc2)c2ccccc2CN1C.Cl (stereo unspecified)	0.08	0.1	95
CN(C)CC1=NC(C)(c2ccccc2)c2ccccc2CN1C (stereo unspecified)	0.02	0.8	57
CN1Cc2ccccc2C(C)(c2ccccc2)N=C1CN1CCOCC1 (stereo unspecified)	0.1	2.4	51
CC1=NC(c2ccccc2)c2ccccc2CN1C (stereo unspecified)	0.9	1.2	52
CCC1=NC(c2ccccc2)c2ccccc2CN1C(C)C.Cl (stereo unspecified)	0.15	0.2	87
CC1=NC(C)(c2ccccc2)c2ccccc2CN1C.O=C(O)/C=C/C(=O)O (stereo unspecified)	0.9	0.8	71
